Measurements as given in ChEMBL document CHEMBL5058577, “EUbOPEN Chemogenomics Library 2 (Multiplex)” (2022).

System: Fibroblast
Assay: Multiplex assay against human fibroblast
Assay type: toxicity, cell-based
Method in brief: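 Imaging took place on a CQ1 microscope at 37°C and 5% CO2 once compound had been added to live cells stained at seeding with Hoechst33342, BioTracker Green Microtubule Cytoskeleton Dye, MitoTracker Red and Annexin V Alexa Fluor 680. CellPathfinder machine-learning gating classed cells as Hoechst high-intensity objects or normal cells, classed normal cells as having healthy, pyknosed or fragmented nuclei, and classed pyknosed cells as mitotic or apoptotic. Tubulin, mitochondrial-mass and membrane-permeability phenotypes are per cents of the healthy-nucleus cells.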

[1] = 12 h, 1 µM, compound concentration 1 uM, replicate 1
[2] = 12 h, 1 µM, compound concentration 1 uM, replicate 2
[3] = 12 h, 10 µM, compound concentration 10 uM, replicate 1
[4] = 12 h, 10 µM, compound concentration 10 uM, replicate 2
[5] = 24 h, 1 µM, compound concentration 1 uM, replicate 1
[6] = 24 h, 1 µM, compound concentration 1 uM, replicate 2
[7] = 24 h, 10 µM, compound concentration 10 uM, replicate 1
[8] = 24 h, 10 µM, compound concentration 10 uM, replicate 2
[9] = 48 h, 1 µM, compound concentration 1 uM, replicate 1
[10] = 48 h, 1 µM, compound concentration 1 uM, replicate 2
[11] = 48 h, 10 µM, compound concentration 10 uM, replicate 1
[12] = 48 h, 10 µM, compound concentration 10 uM, replicate 2

SMILES: O=C(O)CCC/C=C\CC1C(O)CC(O)C1/C=C/C(O)COc1cccc(Cl)c1 (centres undefined) [CLOPROSTENOL]
- Population Apoptotic (%) [1]: 41%
- Population Fragmented Nuclei (%) [1]: 15%
- Population Healthy Nuclei (%) [1]: 68%
- Population Hoechst High Intensity Objects (%) [1]: 0%
- Population Membrane Permeable-Phenotype (%) [1]: 0%
- Population Mitochondria Different-Phenotype (%) [1]: 2%
- Population Mitotic Cells (%) [1]: 58%
- Population Normal (%) [1]: 100%
- Population Pyknosed Nuclei (%) [1]: 15%
- Population Tubulin-Different-Phenotype (%) [1]: 22%
- Total Cell Count [1]: 153
- Population Apoptotic (%) [2]: 20%
- Population Fragmented Nuclei (%) [2]: 22%
- Population Healthy Nuclei (%) [2]: 52%
- Population Hoechst High Intensity Objects (%) [2]: 2%
- Population Membrane Permeable-Phenotype (%) [2]: 8%
- Population Mitotic Cells (%) [2]: 80%
- Population Normal (%) [2]: 97%
- Population Pyknosed Nuclei (%) [2]: 25%
- Population Tubulin-Different-Phenotype (%) [2]: 52%
- Total Cell Count [2]: 141
- Population Apoptotic (%) [3]: 38%
- Population Fragmented Nuclei (%) [3]: 23%
- Population Healthy Nuclei (%) [3]: 58%
- Population Hoechst High Intensity Objects (%) [3]: 12%
- Population Membrane Permeable-Phenotype (%) [3]: 0%
- Population Mitochondria Different-Phenotype (%) [3]: 4%
- Population Mitotic Cells (%) [3]: 61%
- Population Normal (%) [3]: 87%
- Population Pyknosed Nuclei (%) [3]: 18%
- Population Tubulin-Different-Phenotype (%) [3]: 31%
- Total Cell Count [3]: 212
- Population Apoptotic (%) [4]: 23%
- Population Healthy Nuclei (%) [4]: 43%
- Population Hoechst High Intensity Objects (%) [4]: 4%
- Population Membrane Permeable-Phenotype (%) [4]: 11%
- Population Mitochondria Different-Phenotype (%) [4]: 9%
- Population Mitotic Cells (%) [4]: 76%
- Population Normal (%) [4]: 95%
- Population Pyknosed Nuclei (%) [4]: 34%
- Population Tubulin-Different-Phenotype (%) [4]: 53%
- Total Cell Count [4]: 105
- Population Apoptotic (%) [5]: 41%
- Population Fragmented Nuclei (%) [5]: 19%
- Population Healthy Nuclei (%) [5]: 62%
- Population Hoechst High Intensity Objects (%) [5]: 0%
- Population Membrane Permeable-Phenotype (%) [5]: 1%
- Population Mitochondria Different-Phenotype (%) [5]: 3%
- Population Mitotic Cells (%) [5]: 58%
- Population Normal (%) [5]: 99%
- Population Pyknosed Nuclei (%) [5]: 18%
- Population Tubulin-Different-Phenotype (%) [5]: 26%
- Total Cell Count [5]: 161
- Population Apoptotic (%) [6]: 18%
- Population Fragmented Nuclei (%) [6]: 27%
- Population Healthy Nuclei (%) [6]: 49%
- Population Hoechst High Intensity Objects (%) [6]: 3%
- Population Membrane Permeable-Phenotype (%) [6]: 7%
- Population Mitochondria Different-Phenotype (%) [6]: 5%
- Population Mitotic Cells (%) [6]: 81%
- Population Normal (%) [6]: 96%
- Population Pyknosed Nuclei (%) [6]: 23%
- Population Tubulin-Different-Phenotype (%) [6]: 53%
- Total Cell Count [6]: 144
- Population Apoptotic (%) [7]: 41%
- Population Fragmented Nuclei (%) [7]: 24%
- Population Healthy Nuclei (%) [7]: 57%
- Population Hoechst High Intensity Objects (%) [7]: 12%
- Population Membrane Permeable-Phenotype (%) [7]: 2%
- Population Mitochondria Different-Phenotype (%) [7]: 3%
- Population Mitotic Cells (%) [7]: 58%
- Population Normal (%) [7]: 87%
- Population Pyknosed Nuclei (%) [7]: 18%
- Population Tubulin-Different-Phenotype (%) [7]: 24%
- Total Cell Count [7]: 218
- Population Apoptotic (%) [8]: 59%
- Population Fragmented Nuclei (%) [8]: 28%
- Population Healthy Nuclei (%) [8]: 50%
- Population Hoechst High Intensity Objects (%) [8]: 3%
- Population Membrane Permeable-Phenotype (%) [8]: 7%
- Population Mitotic Cells (%) [8]: 40%
- Population Normal (%) [8]: 96%
- Population Pyknosed Nuclei (%) [8]: 21%
- Population Tubulin-Different-Phenotype (%) [8]: 57%
- Total Cell Count [8]: 107
- Population Apoptotic (%) [9]: 65%
- Population Fragmented Nuclei (%) [9]: 21%
- Population Healthy Nuclei (%) [9]: 59%
- Population Hoechst High Intensity Objects (%) [9]: 2%
- Population Membrane Permeable-Phenotype (%) [9]: 2%
- Population Mitochondria Different-Phenotype (%) [9]: 2%
- Population Mitotic Cells (%) [9]: 34%
- Population Normal (%) [9]: 97%
- Population Pyknosed Nuclei (%) [9]: 19%
- Population Tubulin-Different-Phenotype (%) [9]: 25%
- Total Cell Count [9]: 156
- Population Apoptotic (%) [10]: 36%
- Population Fragmented Nuclei (%) [10]: 37%
- Population Healthy Nuclei (%) [10]: 43%
- Population Hoechst High Intensity Objects (%) [10]: 3%
- Population Membrane Permeable-Phenotype (%) [10]: 12%
- Population Mitochondria Different-Phenotype (%) [10]: 10%
- Population Mitotic Cells (%) [10]: 64%
- Population Normal (%) [10]: 96%
- Population Pyknosed Nuclei (%) [10]: 18%
- Population Tubulin-Different-Phenotype (%) [10]: 63%
- Total Cell Count [10]: 137
- Population Apoptotic (%) [11]: 46%
- Population Fragmented Nuclei (%) [11]: 25%
- Population Healthy Nuclei (%) [11]: 57%
- Population Hoechst High Intensity Objects (%) [11]: 13%
- Population Membrane Permeable-Phenotype (%) [11]: 0%
- Population Mitochondria Different-Phenotype (%) [11]: 2%
- Population Mitotic Cells (%) [11]: 53%
- Population Normal (%) [11]: 86%
- Population Pyknosed Nuclei (%) [11]: 16%
- Population Tubulin-Different-Phenotype (%) [11]: 30%
- Total Cell Count [11]: 205
- Population Apoptotic (%) [12]: 55%
- Population Fragmented Nuclei (%) [12]: 41%
- Population Healthy Nuclei (%) [12]: 49%
- Population Hoechst High Intensity Objects (%) [12]: 8%
- Population Membrane Permeable-Phenotype (%) [12]: 4%
- Population Mitochondria Different-Phenotype (%) [12]: 4%
- Population Mitotic Cells (%) [12]: 44%
- Population Normal (%) [12]: 91%
- Population Pyknosed Nuclei (%) [12]: 9%
- Population Tubulin-Different-Phenotype (%) [12]: 61%
- Total Cell Count [12]: 108
